Results reported in ChEMBL document CHEMBL3758146, “Synthesis and biological evaluation of quinazolin-4(3H)-one derivatives bearing dithiocarbamate side chain at C2-position as potential antitumor agents” (Eur J Med Chem, 2016).
The source made the active and inactive calls. The rule behind the calls is not given here.

Columns and labels:
MCF7 [1] = experiment: Antiproliferative activity against human MCF7 cells after 72 hrs by MTS assay; assay type: functional, cell-based; details: MCF7, 72 h
Summary of the method: (§1)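 MTS (CellTiter 96 AQueous One) read-out after 72 h exposure; compounds first screened at 50 µM, with ≥50% inhibition versus vehicle-treated cells counted as active. Actives were then tested at various concentrations to give IC50 (concentration causing 50% proliferation inhibition). Triplicate wells, three independent experiments, mean ± SD. 5-FU as positive control.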

HeLa = experiment: Antiproliferative activity against human HeLa cells after 72 hrs by MTS assay; assay type: functional, cell-based; summary of the method: as §1
HT-29 [2] = experiment: Antiproliferative activity against human HT-29 cells after 72 hrs by MTS assay; assay type: functional, cell-based; details: HT-29, 72 h; summary of the method: as §1
[3] = Antiproliferative activity against human HCT116 cells after 72 hrs by MTS assay; assay type: functional, cell-based; details: HCT-116, 72 h; summary of the method: as §1
A549 = experiment: Antiproliferative activity against human A549 cells after 72 hrs by MTS assay; assay type: functional, cell-based; details: A549, 72 h; summary of the method: as §1
HT-29 [4] = experiment: Upregulation of phosphorylated BubR1 level in human HT-29 cells after 16 hrs by immuno-blot analysis; assay type: functional, cell-based
HT-29 [5] = experiment: Cell cycle arrest in human HT-29 cells assessed as accumulation at S phase at IC50 after 24 hrs by propidium iodide staining based FACS analysis (reference value: 33.05 +/- 2.22%); assay type: functional
HT-29 [6] = experiment: Induction of DNA damage in human HT-29 cells assessed as gamma-H2AX foci formation after 1 to 2 hrs by DAPI staining based indirect immunofluorescence assay; assay type: functional, cell-based
Summary of the method: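 HT29 cells treated 1 or 2 h alongside CPT (2 µM) and DMSO diluent, fixed, immunostained with mouse monoclonal anti-γ-H2AX (clone JBW301, 1:1500) and counterstained with DAPI for DNA; γ-H2AX foci scored by indirect immunofluorescence.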

HT-29 [7] = experiment: Cell cycle arrest in human HT-29 cells assessed as accumulation at G0/G1 phase at IC50 after 24 hrs by propidium iodide staining based FACS analysis (reference value: 50.25 +/- 1.19%); assay type: functional
HT-29 [8] = experiment: Induction of spindle assembly checkpoint in human HT-29 cells assessed as mitotic index after 2 hrs by immunostaining assay (reference value: 2.47 +/- 0.71); assay type: functional
HT-29 [9] = experiment: Cell cycle arrest in human HT-29 cells assessed as accumulation at G2/M phase at IC50 after 24 hrs by propidium iodide staining based FACS analysis (reference value: 16.7 +/- 1.55%); assay type: functional
HT-29 [10] = experiment: Induction of spindle assembly checkpoint in human HT-29 cells assessed as mitotic index after 8 hrs by immunostaining assay (reference value: 2.81 +/- 0.82); assay type: functional
Tubulin (Sus scrofa) [11] = target: T1, Tubulin (Sus scrofa) (UniProt P02554+P02550); experiment: Induction of porcine neuronal tubulin polymerization at 10 uM after 60 mins by spectrometric analysis; assay type: protein assay
Summary of the method: (§2)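 Cell-free tubulin polymerization run by a commercial kit protocol; assembly followed as rise in absorbance at 340 nm over 60 min at 37 °C, with Taxol as reference.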

Tubulin (Sus scrofa) [12] = target: T1, Tubulin (Sus scrofa); experiment: Induction of porcine neuronal tubulin polymerization at 15 uM after 60 mins by spectrometric analysis; assay type: protein assay; summary of the method: as §2
HT-29 [13] = experiment: Induction of spindle assembly checkpoint in human HT-29 cells assessed as mitotic index after 4 hrs by immunostaining assay (reference value: 3.13 +/- 1.01); assay type: functional
HT-29 [14] = experiment: Induction of DNA damage in human HT-29 cells assessed as increase in gamma-H2AX protein level after 1 to 2 hrs by Western blot analysis; assay type: functional, cell-based
Summary of the method: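 Total lysates of HT29 cells treated 1 or 2 h, with CPT (2 µM) and DMSO diluent as comparators, immunoblotted for γ-H2AX (15 kDa), with β-actin (42 kDa) as loading control probed on a separate section of the same membrane.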

HT-29 [15] = experiment: Induction of spindle assembly checkpoint in human HT-29 cells assessed as mitotic index after 16 hrs by immunostaining assay (reference value: 2.87 +/- 0.82); assay type: functional
CA46 = experiment: Cytotoxicity against human CA46 cells assessed as growth inhibition after 24 hrs by coulter counter analysis; assay type: functional, cell-based; details: CA46, 24 h
MCF7 [16] = experiment: Cytotoxicity against human MCF7 cells assessed as growth inhibition after 48 hrs by sulforhodamine B assay; assay type: functional, cell-based; details: MCF7, 48 h
HT-29 [17] = experiment: Induction of DNA damage in human HT-29 cells assessed as increase in gamma-H2AX protein level at 2 uM after 1 to 2 hrs by Western blot analysis; assay type: functional, cell-based
Summary of the method: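 HT29 cells treated 1 or 2 h, DMSO as diluent control. Total lysates immunoblotted for γ-H2AX (15 kDa), with β-actin (42 kDa) as loading reference; both probed on separate sections of one membrane.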

HT-29 [18] = experiment: Induction of DNA damage in human HT-29 cells assessed as gamma-H2AX foci formation at 2 uM after 1 to 2 hrs by DAPI staining based indirect immunofluorescence assay; assay type: functional, cell-based
Summary of the method: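 HT29 cells exposed 1 or 2 h, DMSO as diluent control. After fixation, cells immunostained with mouse monoclonal anti-γ-H2AX (clone JBW301, 1:1500) and DNA counterstained with DAPI. γ-H2AX foci scored by indirect immunofluorescence.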

HT-29 [19] = experiment: Cell cycle arrest in human HT-29 cells assessed as accumulation at G2/M phase at 0.18 uM after 24 hrs by propidium iodide staining based FACS analysis (reference value: 16.7 +/- 1.55%); assay type: functional
HT-29 [20] = experiment: Cell cycle arrest in human HT-29 cells assessed as accumulation at G0/G1 phase at 0.18 uM after 24 hrs by propidium iodide staining based FACS analysis (reference value: 50.25 +/- 1.19%); assay type: functional
HT-29 [21] = experiment: Cell cycle arrest in human HT-29 cells assessed as accumulation at S phase at 0.18 uM after 24 hrs by propidium iodide staining based FACS analysis (reference value: 33.05 +/- 2.22%); assay type: functional

T1 sequence (P02550 whole entry, looked up): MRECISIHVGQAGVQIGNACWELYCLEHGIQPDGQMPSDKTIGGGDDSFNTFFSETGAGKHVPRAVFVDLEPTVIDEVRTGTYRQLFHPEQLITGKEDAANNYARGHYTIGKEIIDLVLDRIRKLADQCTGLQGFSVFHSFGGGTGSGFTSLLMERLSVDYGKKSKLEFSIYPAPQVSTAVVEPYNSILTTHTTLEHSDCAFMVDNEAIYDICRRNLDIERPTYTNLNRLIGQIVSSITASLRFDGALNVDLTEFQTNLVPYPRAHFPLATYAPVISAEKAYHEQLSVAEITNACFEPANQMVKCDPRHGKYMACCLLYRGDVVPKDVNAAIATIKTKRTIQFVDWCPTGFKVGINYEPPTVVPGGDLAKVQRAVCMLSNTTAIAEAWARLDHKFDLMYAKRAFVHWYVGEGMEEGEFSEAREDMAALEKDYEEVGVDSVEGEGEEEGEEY
T1 sequence (P02554 whole entry, looked up): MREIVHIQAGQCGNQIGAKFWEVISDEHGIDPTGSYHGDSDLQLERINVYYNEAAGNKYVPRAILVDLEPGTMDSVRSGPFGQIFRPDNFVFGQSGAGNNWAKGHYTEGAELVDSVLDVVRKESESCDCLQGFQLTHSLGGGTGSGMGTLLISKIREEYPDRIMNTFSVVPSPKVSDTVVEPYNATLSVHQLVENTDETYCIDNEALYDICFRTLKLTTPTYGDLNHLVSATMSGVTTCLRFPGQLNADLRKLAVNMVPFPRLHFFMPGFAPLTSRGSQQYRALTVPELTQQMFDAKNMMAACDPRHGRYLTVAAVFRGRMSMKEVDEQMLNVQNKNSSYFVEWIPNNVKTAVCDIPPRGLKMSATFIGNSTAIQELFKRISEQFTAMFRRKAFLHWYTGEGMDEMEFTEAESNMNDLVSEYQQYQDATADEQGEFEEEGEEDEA

Row | Compound | IC50 (MCF7 [1]) [µM] | IC50 (HeLa) [µM] | IC50 (HT-29 [2]) [µM] | IC50 [3] [µM] | IC50 (A549) [µM] | further results
1 | O=c1[nH]c(CSC(=S)NCc2ccc(Cl)cc2)nc2ccccc12 | > 50 | > 50 | > 50 | > 50 | > 50 | –
2 | COc1cc(CNC(=S)SCc2nc3ccccc3c(=O)[nH]2)cc(OC)c1OC | 8.97 | 22.9 | 7.16 | 17.3 | 10.4 | –
3 | COc1ccc(CNC(=S)SCc2nc3ccccc3c(=O)[nH]2)cc1 | 10.9 | 12.2 | 5.53 | 22.7 | 7.27 | Activity (HT-29 [4]): Active; Activity (HT-29 [5]): 28.25%; Activity (HT-29 [6]): inactive; Activity (HT-29 [7]): 16.45%; Activity_index (HT-29 [8]): 4.66; Activity (HT-29 [9]): 55.31%; Activity_index (HT-29 [10]): 10.15; Activity (Tubulin (Sus scrofa) [11]): inactive; Activity (Tubulin (Sus scrofa) [12]): Active; Activity_index (HT-29 [13]): 7.75; Activity (HT-29 [14]): inactive; Activity_index (HT-29 [15]): 37.85
4 | O=c1[nH]c(CSC(=S)NCc2cccnc2)nc2ccccc12 | 20.2 | 11 | 14.2 | 11.2 | 14.8 | –
5 | O=c1[nH]c(CSC(=S)NCc2ccc(Br)cc2)nc2ccccc12 | 39.2 | 22.9 | 32.3 | 45.3 | 18.2 | –
6 | O=c1[nH]c(CSC(=S)NCc2ccc(Cl)cc2Cl)nc2ccccc12 | > 50 | 29 | 11.4 | 29.7 | 12.8 | –
7 | O=c1[nH]c(CSC(=S)NCc2ccccn2)nc2ccccc12 | > 50 | > 50 | > 50 | > 50 | > 50 | –
8 | O=c1[nH]c(CSC(=S)NCc2cccs2)nc2ccccc12 | 23.9 | 26.1 | 16.1 | 16.1 | 25.7 | –
9 | O=c1[nH]c(CSC(=S)NCc2ccc(F)cc2F)nc2ccccc12 | 20.4 | 20.1 | 15.7 | 22.3 | 30.6 | –
10 | O=c1[nH]c(CSC(=S)NCc2ccccc2)nc2ccccc12 | 31.3 | 10.7 | 14.5 | 18.1 | 23.7 | –
11 | O=c1[nH]c(CSC(=S)NCc2ccc(C(F)(F)F)nc2)nc2ccccc12 | 19.2 | 28.4 | 16.5 | 16.7 | 12.9 | –
12 | COc1ccccc1CNC(=S)SCc1nc2ccccc2c(=O)[nH]1 | 14.8 | 16.5 | 12.3 | 30.6 | 12 | –
13 | Cc1ccc(CNC(=S)SCc2nc3ccccc3c(=O)[nH]2)cc1 | 21.4 | 20.7 | 16.3 | 23.2 | 32.6 | –
14 | O=c1[nH]c(CSC(=S)NCc2ccc([N+](=O)[O-])cc2)nc2ccccc12 | 19.3 | 28.4 | 17.2 | 16.4 | 11.4 | –
15 | O=c1c2cc(Cl)ccc2nc(/C=C/c2ccccc2)n1-c1ncccn1 | – | – | – | – | – | IC50 (CA46): 1 µM; IC50 (MCF7 [16]): 0.34 µM
16 | O=c1[nH]c(CSC(=S)NCc2ccc3c(c2)OCO3)nc2ccccc12 | 21.7 | 20.3 | 19.3 | 34.2 | 44.6 | –
17 | COC(=O)Nc1nc2cc(C(=O)c3cccs3)ccc2[nH]1 [NOCODAZOLE] | – | – | – | – | – | Activity_index (HT-29 [8]): 5.22; Activity_index (HT-29 [10]): 25.61; Activity_index (HT-29 [13]): 11.4; Activity_index (HT-29 [15]): 64.81
18 | COc1ccc(CNC(=S)SCc2nc3ccccc3c(=O)[nH]2)c(OC)c1 | 13.5 | 16 | 10.1 | 25.5 | 10.5 | –
19 | O=c1[nH]c(CSC(=S)NCc2ccncc2)nc2ccccc12 | 16.1 | 12.5 | 16 | 6.67 | 6.13 | –
20 | CC[C@@]1(O)C(=O)OCc2c1cc1n(c2=O)Cc2cc3ccccc3nc2-1 [CAMPTOTHECIN] | – | – | – | – | – | Activity (HT-29 [17]): Active; Activity_index (HT-29 [8]): 1.55; Activity_index (HT-29 [10]): 0.33; Activity_index (HT-29 [13]): 1.11; Activity (HT-29 [18]): Active
21 | CC(=O)O[C@H]1C(=O)[C@@]2(C)[C@H]([C@H](OC(=O)c3ccccc3)[C@]3(O)C[C@H](OC(=O)[C@H](O)[C@@H](NC(=O)c4ccccc4)c4ccccc4)C(C)=C1C3(C)C)[C@]1(OC(C)=O)CO[C@@H]1C[C@@H]2O [PACLITAXEL] | – | – | – | – | – | Activity (HT-29 [19]): 80.71%; Activity (HT-29 [20]): 1.7%; Activity (HT-29 [21]): 17.6%; Activity (HT-29 [4]): Active
22 | O=c1[nH]c(CSC(=S)NCc2ccco2)nc2ccccc12 | > 50 | 31.2 | 33.7 | 24.6 | 42.6 | –
23 | O=c1[nH]cc(F)c(=O)[nH]1 [FLUOROURACIL] | – | – | – | – | – | Activity (HT-29 [5]): 91.11%; Activity (HT-29 [7]): 5.42%; Activity_index (HT-29 [8]): 2.28; Activity (HT-29 [9]): 3.48%; Activity_index (HT-29 [10]): 0.29; Activity_index (HT-29 [13]): 2.09; Activity_index (HT-29 [15]): 0.23
24 | O=c1[nH]c(CSC(=S)NCc2ccc(F)cc2)nc2ccccc12 | 17.4 | 21.2 | 18.6 | 20.1 | 10.7 | –
25 | O=c1[nH]c(CSC(=S)NCc2ccccc2F)nc2ccccc12 | 20.5 | 13.2 | 16.4 | 20.3 | 21.2 | –
